Measurements of several laboratories.
Compare with care: the assays were run in different laboratories.
ADORA2B: Adenosine receptor A2b (ADORA2B, Homo sapiens, UniProt P29275)
F12: Coagulation factor XII (F12, Homo sapiens, UniProt P00748)
CYP3A4: Cytochrome P450 3A4 (CYP3A4, Homo sapiens, UniProt P08684)

SMILES	target	assay	test system	setting	endpoint	value
CC(C)=CCNc1ncnc2c1ncn2[C@@H]1O[C@H](CO)[C@@H](O)[C@H]1O	ADORA2B	G protein activation, agonist	–	–	EC50	84 µM
O=c1oc(-c2cccnc2)nc2ccccc12	F12	enzyme activity, inhibitor, absorbance	–	pH 7.4	IC50	> 50 µM
COc1cc(O)c2c(c1)C(=O)c1cc(C)cc(O)c1C2=O	CYP3A4	enzyme activity, inhibitor	human, liver microsomes	pH 7.4, testosterone probe	IC50	13.5 µM
CO[C@]1(C(=O)N[C@@H](C)c2ccc(-n3cc(F)cn3)nc2)CC[C@H](c2nc(C)cc(Nc3cc(C)[nH]n3)n2)CC1	CYP3A4	enzyme activity, inhibitor	human, liver microsomes	–	Ki	24 µM
O=c1cc(-c2ccc(O)cc2)oc2c([C@@H]3OC[C@H](O)[C@H](O)[C@H]3O)c(O)c([C@@H]3O[C@H](CO)[C@@H](O)[C@H](O)[C@H]3O)c(O)c12	Calcium/calmodulin-dependent protein kinase type II subunit gamma (CAMK2G, Homo sapiens, UniProt Q13555)	enzyme activity, inhibitor	–	–	IC50	189 µM
O=c1oc(-c2ccco2)nc2ccccc12	F12	enzyme activity, inhibitor, absorbance	–	pH 7.4	IC50	> 50 µM
Oc1ccc2c(c1)CC[C@H](c1ccccc1)[C@@H]2c1ccc(OCCN2CCCC2)cc1	Progesterone receptor (PGR, Homo sapiens, UniProt P06401)	ligand displacement, radioligand	–	–	IC50	0.069 µM
COc1ccc(-c2cc(OCC(=O)N(C)Cc3cccnc3C)nc(-n3nc(C)cc3C)n2)cc1	Leucyl-cystinyl aminopeptidase (LNPEP, Homo sapiens, UniProt Q9UIQ6)	enzyme activity, inhibitor, fluorescence	–	–	IC50	0.157 µM
CN(C)c1ncnc2c1ncn2[C@@H]1O[C@H](CO)[C@@H](O)[C@H]1O	ADORA2B	G protein activation, agonist	–	–	EC50	22 µM
